Laboratory results: ChEMBL document CHEMBL5365503, “Design and Synthesis of 1,3,5-Triazines or Pyrimidines Containing Dithiocarbamate Moiety as PI3Kα Selective Inhibitors” (ACS Med Chem Lett, 2023)
Blank lines part the entries; values can stand above or below the compound they belong to.

Legend:
[1] = target: Phosphatidylinositol 4,5-bisphosphate 3-kinase catalytic subunit alpha isoform (Homo sapiens, UniProt P42336); assay: Inhibition of N-terminal GST-fused full-length human PI3Kalpha (1 to 1068 residues) expressed in baculovirus expression system using PIP2 as substrate incubated for 1 hr in presence of ATP by ADP-Glo assay
[2] = tested on: U-87 MG; assay: Antitumor activity against human U-87 MG cells xenografted in BALB/c mouse assessed as tumor growth inhibition at 40 mg/kg/day, ip for 16 days relative to control; format: functional, U-87MG ATCC; settings: 384 h, time 16 day, read-out: TGI
Method in brief: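 U87-MG xenografts in mice; dosing began once mean tumor volume reached about 100 mm³. Given 40 mg/kg/day intraperitoneally, once daily for 16 days.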

[3] = Toxicity in BALB/c mouse xenografted with human U-87 MG cells assessed as body weight loss at 40 mg/kg/day, ip for 16 days; format: organism-based; settings: in vivo, 384 h, time 16 day
Method in brief: (§1)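 U87-MG xenograft mice treated once tumours averaged ~100 mm³. Dosing was 40 mg/kg/day intraperitoneally, once daily for 16 days. Tumour volume and body weight of each mouse were recorded on days 1, 4, 8, 11, 15 and 17.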

[4] = Metabolic stability in rat liver microsomes assessed as intrinsic clearance […] measured upto 60 mins in presence of NADPH by LC-MS/MS analysis; format: ADME, Microsome; settings: read-out: CLH
[5] = Metabolic stability in rat liver microsomes assessed as half life […] measured upto 60 mins in presence of NADPH by LC-MS/MS analysis; format: ADME, Microsome
[6] = Metabolic stability in rat liver assessed as intrinsic clearance […] measured upto 60 mins in presence of NADPH by LC-MS/MS analysis; format: ADME; settings: read-out: CLH
[7] = target: T1, Phosphatidylinositol 4,5-bisphosphate 3-kinase catalytic subunit delta isoform (Homo sapiens, UniProt O00329); assay: Inhibition of N-terminal 6xHis-tagged recombinant full-length human PI3Kdelta expressed in baculovirus infected Sf21 insect cells by ADP-Glo assay
T1 sequence (O00329 whole entry): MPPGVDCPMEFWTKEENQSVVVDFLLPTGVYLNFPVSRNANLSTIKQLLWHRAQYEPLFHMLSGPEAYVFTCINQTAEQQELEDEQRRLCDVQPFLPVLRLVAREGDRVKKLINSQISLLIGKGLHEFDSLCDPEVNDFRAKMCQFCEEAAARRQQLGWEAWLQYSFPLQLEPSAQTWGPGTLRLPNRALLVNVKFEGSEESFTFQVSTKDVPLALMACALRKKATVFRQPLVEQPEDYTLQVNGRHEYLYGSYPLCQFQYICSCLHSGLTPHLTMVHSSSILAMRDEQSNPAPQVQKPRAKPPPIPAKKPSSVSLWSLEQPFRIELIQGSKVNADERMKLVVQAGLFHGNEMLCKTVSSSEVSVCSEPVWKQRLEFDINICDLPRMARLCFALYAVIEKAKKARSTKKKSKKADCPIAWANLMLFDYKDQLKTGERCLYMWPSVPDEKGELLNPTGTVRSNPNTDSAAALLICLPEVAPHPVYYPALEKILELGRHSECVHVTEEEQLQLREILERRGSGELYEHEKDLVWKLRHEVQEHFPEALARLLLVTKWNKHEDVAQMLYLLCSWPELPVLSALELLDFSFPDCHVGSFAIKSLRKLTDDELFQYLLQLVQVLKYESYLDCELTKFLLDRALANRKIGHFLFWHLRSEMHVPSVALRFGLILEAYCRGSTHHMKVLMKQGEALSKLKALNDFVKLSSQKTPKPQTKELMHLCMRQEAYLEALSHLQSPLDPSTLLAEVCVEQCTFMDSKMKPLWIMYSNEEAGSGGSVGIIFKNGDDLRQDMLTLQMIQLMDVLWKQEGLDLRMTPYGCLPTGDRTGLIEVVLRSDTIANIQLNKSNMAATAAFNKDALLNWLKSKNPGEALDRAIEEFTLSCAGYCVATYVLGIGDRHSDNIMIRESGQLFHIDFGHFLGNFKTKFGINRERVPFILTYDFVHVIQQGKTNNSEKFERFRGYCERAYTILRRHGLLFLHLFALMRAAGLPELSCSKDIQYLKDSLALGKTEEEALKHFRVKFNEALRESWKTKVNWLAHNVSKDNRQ

[8] = tested on: U-87 MG; assay: Antiproliferative activity against human U-87 MG cells assessed as inhibition of cell proliferation incubated for 96 hrs by MTT assay; format: functional, cell-based, U-87MG ATCC
[9] = Toxicity in BALB/c mouse xenografted with human U-87 MG cells assessed as drug tolerance at 40 mg/kg/day, ip for 16 days; format: organism-based; settings: in vivo, 384 h, time 16 day; method in brief: as §1
[10] = target: Phosphatidylinositol 4,5-bisphosphate 3-kinase catalytic subunit beta isoform (Homo sapiens, UniProt P42338); assay: Inhibition of N-terminal 6xHis-tagged recombinant, full length human PI3Kbeta by ADP-Glo assay
[11] = tested on: HCT-116; assay: Antiproliferative activity against human HCT-116 cells assessed as inhibition of cell proliferation incubated for 96 hrs by MTT assay; format: functional, cell-based; settings: HCT-116, 96 h
[12] = Toxicity in BALB/c mouse xenografted with human U-87 MG cells assessed as animal mortality at 40 mg/kg/day, ip for 16 days; format: organism-based; settings: in vivo, 384 h, time 16 day; method in brief: as §1
[13] = Metabolic stability in rat liver microsomes assessed as compound remaining […] measured upto 60 mins by LC-MS/MS analysis; format: ADME, Microsome; settings: read-out: Stability
[14] = target: Phosphatidylinositol 4,5-bisphosphate 3-kinase catalytic subunit gamma isoform (Homo sapiens, UniProt P48736); assay: Inhibition of human PI3Kgamma expressed in baculovirus infected Sf21 insect cells by ADP-Glo assay
[15] = Metabolic stability in rat liver microsomes assessed as compound remaining […] measured upto 60 mins in presence of NADPH by LC-MS/MS analysis; format: ADME, Microsome; settings: read-out: Stability

Phosphatidylinositol 4,5-bisphosphate 3-kinase catalytic subunit gamma isoform, sequence (P48736 whole entry, canonical isoform): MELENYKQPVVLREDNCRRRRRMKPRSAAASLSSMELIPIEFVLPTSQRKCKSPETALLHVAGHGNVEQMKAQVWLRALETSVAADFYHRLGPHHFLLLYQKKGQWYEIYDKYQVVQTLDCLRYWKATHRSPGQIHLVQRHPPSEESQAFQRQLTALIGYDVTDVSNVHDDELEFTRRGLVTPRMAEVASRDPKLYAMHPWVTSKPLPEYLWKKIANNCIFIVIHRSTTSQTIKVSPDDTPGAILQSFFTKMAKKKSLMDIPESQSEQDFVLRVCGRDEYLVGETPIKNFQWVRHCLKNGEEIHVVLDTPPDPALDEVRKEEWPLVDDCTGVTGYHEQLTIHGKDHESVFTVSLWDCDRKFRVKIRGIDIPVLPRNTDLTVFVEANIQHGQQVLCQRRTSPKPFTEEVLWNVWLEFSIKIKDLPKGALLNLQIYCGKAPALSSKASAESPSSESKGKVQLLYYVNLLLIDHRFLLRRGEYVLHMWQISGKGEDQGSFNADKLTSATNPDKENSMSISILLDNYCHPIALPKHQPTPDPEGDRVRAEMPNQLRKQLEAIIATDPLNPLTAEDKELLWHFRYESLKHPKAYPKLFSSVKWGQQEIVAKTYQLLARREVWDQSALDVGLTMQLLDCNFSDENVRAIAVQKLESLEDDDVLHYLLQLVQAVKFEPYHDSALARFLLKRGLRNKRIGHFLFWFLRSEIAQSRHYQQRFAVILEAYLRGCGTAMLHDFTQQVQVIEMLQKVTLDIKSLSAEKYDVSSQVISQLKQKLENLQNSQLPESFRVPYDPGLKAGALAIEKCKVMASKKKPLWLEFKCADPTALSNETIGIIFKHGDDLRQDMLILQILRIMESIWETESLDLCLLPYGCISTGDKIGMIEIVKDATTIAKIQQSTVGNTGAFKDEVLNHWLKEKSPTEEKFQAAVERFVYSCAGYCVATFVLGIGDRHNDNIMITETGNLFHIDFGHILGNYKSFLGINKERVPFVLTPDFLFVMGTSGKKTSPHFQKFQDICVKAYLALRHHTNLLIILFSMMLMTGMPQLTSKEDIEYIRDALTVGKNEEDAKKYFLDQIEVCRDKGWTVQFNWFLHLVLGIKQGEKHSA
Phosphatidylinositol 4,5-bisphosphate 3-kinase catalytic subunit beta isoform, sequence (P42338 whole entry, canonical isoform): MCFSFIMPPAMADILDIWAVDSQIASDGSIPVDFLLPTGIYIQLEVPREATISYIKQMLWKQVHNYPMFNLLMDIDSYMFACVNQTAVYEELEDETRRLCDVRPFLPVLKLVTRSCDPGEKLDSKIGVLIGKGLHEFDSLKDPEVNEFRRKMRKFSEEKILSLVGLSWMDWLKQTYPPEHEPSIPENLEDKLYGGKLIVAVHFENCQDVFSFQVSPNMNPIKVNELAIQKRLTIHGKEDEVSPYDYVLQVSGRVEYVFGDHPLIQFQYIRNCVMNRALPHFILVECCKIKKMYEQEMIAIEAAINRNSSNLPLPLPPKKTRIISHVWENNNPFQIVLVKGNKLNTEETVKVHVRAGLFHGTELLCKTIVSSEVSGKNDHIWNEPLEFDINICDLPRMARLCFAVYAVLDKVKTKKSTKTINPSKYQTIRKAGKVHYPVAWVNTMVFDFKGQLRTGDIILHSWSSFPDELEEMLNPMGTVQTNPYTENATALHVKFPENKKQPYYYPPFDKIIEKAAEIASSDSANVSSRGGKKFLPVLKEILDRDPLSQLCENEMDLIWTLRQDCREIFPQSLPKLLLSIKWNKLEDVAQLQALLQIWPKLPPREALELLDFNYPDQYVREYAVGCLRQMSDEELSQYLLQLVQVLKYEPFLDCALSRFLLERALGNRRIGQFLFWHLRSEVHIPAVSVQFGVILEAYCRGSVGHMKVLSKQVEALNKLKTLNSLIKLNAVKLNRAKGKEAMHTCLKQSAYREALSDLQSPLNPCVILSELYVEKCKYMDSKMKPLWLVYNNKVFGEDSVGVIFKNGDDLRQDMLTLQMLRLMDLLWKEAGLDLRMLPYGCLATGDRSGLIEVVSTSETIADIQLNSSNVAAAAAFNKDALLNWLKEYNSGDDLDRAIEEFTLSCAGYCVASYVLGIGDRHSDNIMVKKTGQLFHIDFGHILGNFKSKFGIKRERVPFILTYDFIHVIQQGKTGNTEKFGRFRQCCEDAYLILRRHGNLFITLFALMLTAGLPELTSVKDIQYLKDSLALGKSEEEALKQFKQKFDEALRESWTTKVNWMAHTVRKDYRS
Phosphatidylinositol 4,5-bisphosphate 3-kinase catalytic subunit alpha isoform, sequence (P42336 whole entry, the tested form may be a part, canonical isoform): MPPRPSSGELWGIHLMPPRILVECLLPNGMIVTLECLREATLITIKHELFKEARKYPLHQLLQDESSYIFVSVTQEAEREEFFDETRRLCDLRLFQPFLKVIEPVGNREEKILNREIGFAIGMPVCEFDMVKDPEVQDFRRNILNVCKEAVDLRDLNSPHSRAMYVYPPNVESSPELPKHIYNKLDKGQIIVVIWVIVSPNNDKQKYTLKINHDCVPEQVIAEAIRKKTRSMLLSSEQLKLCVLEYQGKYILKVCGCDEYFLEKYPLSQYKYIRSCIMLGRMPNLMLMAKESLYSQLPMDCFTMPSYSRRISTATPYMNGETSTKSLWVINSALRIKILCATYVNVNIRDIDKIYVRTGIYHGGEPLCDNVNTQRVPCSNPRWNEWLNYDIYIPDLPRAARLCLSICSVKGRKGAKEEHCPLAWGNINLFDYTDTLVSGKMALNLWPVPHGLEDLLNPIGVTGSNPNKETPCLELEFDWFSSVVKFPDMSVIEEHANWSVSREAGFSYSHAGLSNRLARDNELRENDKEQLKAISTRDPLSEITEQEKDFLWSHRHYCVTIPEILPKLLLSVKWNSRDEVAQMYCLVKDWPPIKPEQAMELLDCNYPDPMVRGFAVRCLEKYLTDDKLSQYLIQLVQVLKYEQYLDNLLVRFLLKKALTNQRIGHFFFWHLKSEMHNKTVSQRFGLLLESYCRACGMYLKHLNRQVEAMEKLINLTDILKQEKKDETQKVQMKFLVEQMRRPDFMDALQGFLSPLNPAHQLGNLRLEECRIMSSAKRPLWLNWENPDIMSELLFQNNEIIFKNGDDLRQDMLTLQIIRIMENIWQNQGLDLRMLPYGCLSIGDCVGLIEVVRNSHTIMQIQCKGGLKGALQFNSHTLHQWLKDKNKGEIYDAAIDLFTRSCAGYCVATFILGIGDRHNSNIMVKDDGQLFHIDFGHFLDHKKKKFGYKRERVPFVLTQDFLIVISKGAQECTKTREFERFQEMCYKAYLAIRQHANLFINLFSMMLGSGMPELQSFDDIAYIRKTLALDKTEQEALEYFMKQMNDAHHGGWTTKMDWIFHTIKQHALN

Compound: COc1cccc2c1nc(C(F)F)n2-c1nc(N2CCOCC2)nc(N2CCN(C(=S)SCCN3CCCC3)CC2)n1
IC50 [1]: 20 nM

Compound: CCN(CC)CCSC(=S)N1CCN(c2nc(N3CCOCC3)nc(-n3c(C(F)F)nc4c(OC)cccc43)n2)CC1
IC50 [1]: 38 nM

Compound: COc1cccc2c1nc(C(F)F)n2-c1nc(N2CCOCC2)nc(N2CCN(C(=S)SCCN3CCOCC3)CC2)n1
IC50 [1]: 29 nM

Compound: COc1cccc2c1nc(C(F)F)n2-c1nc(N2CCOCC2)cc(N2CCN(C(=S)SCC(=O)NC3CCCC3)CC2)n1
IC50 [1]: 34 nM

Compound: COc1cccc2c1nc(C(F)F)n2-c1nc(N2CCOCC2)nc(N2CCN(C(=S)SCC(=O)N3CCN(S(C)(=O)=O)CC3)CC2)n1
inhibition in vivo at 40 mg/kg/day [2]: 42%
Activity [3]: Non-Toxic
microsomal CLint [4]: 64 µL/min/mg
half-life [5]: 21.5 min
CLint scaled [6]: 116 mL/min/kg
IC50 [7]: > 50 nM
IC50 [8]: 1250 nM
Activity [9]: Non-Toxic
IC50 [10]: > 50 nM
IC50 [11]: 830 nM
Activity [12]: Non-Toxic
remaining at 1 h [13]: 68.2%
IC50 [14]: 42 nM
remaining at 1 h [15]: 11.2%
IC50 [1]: 1.2 nM

Compound: COc1cccc2c1nc(C(F)F)n2-c1nc(N2CCOCC2)nc(N2CCN(C(=S)SCCN(C)C)CC2)n1
IC50 [1]: 63 nM

Compound: COc1cccc2c1nc(C(F)F)n2-c1nc(N2CCOCC2)cc(N2CCN(C(=S)SCC(=O)NC3CCCCC3)CC2)n1
IC50 [1]: 12 nM

Compound: COc1cccc2c1nc(C(F)F)n2-c1nc(N2CCOCC2)nc(N2CCN(C(=S)SCC(=O)NC3CCCCC3)CC2)n1
IC50 [1]: 5.1 nM

Compound: COc1cccc2c1nc(C(F)F)n2-c1nc(N2CCOCC2)cc(N2CCN(C(=S)SCC(=O)NC3CCC3)CC2)n1
IC50 [1]: 3.3 nM

Compound: COc1cccc2c1nc(C(F)F)n2-c1nc(N2CCOCC2)cc(N2CCN(C(=S)SCCN3CCOCC3)CC2)n1
IC50 [1]: 81 nM

Compound: COc1cccc2c1nc(C(F)F)n2-c1nc(N2CCOCC2)nc(N2CCN(C(=S)SCCN3CCCCC3)CC2)n1
IC50 [1]: 42 nM

Compound: COc1cccc2c1nc(C(F)F)n2-c1nc(N2CCOCC2)nc(N2CCN(C(=S)SCC(=O)NC3CCCC3)CC2)n1
IC50 [1]: 2.8 nM

Compound: COc1cccc2c1nc(C(F)F)n2-c1nc(N2CCOCC2)nc(N2CCN(C(=S)SCC(=O)N3CCN(C4CCCC4)CC3)CC2)n1
IC50 [1]: 2.5 nM

Compound: COc1cccc2c1nc(C(F)F)n2-c1nc(N2CCOCC2)cc(N2CCN(C(=S)SCC(=O)NC3CC3)CC2)n1
IC50 [1]: 2.7 nM

Compound: COCCSC(=S)N1CCN(c2nc(N3CCOCC3)nc(-n3c(C(F)F)nc4c(OC)cccc43)n2)CC1
IC50 [1]: 21 nM

Compound: COc1cccc2c1nc(C(F)F)n2-c1nc(N2CCOCC2)nc(N2CCN(C(=S)SCCN3CCN(C)CC3)CC2)n1
IC50 [1]: 9.1 nM

Compound: COc1cccc2c1nc(C(F)F)n2-c1nc(N2CCOCC2)cc(N2CCN(C(=S)SCCN(C)C)CC2)n1
IC50 [1]: 34 nM

Compound: COc1cccc2c1nc(C(F)F)n2-c1nc(N2CCOCC2)cc(N2CCN(C(=S)SCC(N)=O)CC2)n1
IC50 [1]: 2.5 nM

Compound: COCCSC(=S)N1CCN(c2cc(N3CCOCC3)nc(-n3c(C(F)F)nc4c(OC)cccc43)n2)CC1
IC50 [1]: 17 nM

Compound: COc1cccc2c1nc(C(F)F)n2-c1nc(N2CCOCC2)cc(N2CCN(C(=S)SCCN3CCN(C)CC3)CC2)n1
IC50 [1]: 120 nM

Compound: FC(F)c1nc2ccccc2n1-c1nc(N2CCOCC2)nc(N2CCOCC2)n1 [ZSTK-474]
inhibition in vivo at 40 mg/kg/day [2]: 72%
Activity [3]: Non-Toxic
microsomal CLint [4]: 54 µL/min/mg
half-life [5]: 25.7 min
CLint scaled [6]: 97 mL/min/kg
IC50 [8]: 130 nM
Activity [9]: Non-Toxic
IC50 [11]: 710 nM
Activity [12]: Non-Toxic
remaining at 1 h [13]: 100%
remaining at 1 h [15]: 19.6%

Continued, values first:

IC50 [1]: 1.6 nM
Compound: COc1cccc2c1nc(C(F)F)n2-c1nc(N2CCOCC2)nc(N2CCN(C(=S)SCC(N)=O)CC2)n1

IC50 [1]: 1.6 nM
Compound: COc1cccc2c1nc(C(F)F)n2-c1nc(N2CCOCC2)nc(N2CCN(C(=S)SCC(=O)NC3CCC3)CC2)n1

IC50 [7]: > 50 nM
IC50 [8]: 1220 nM
IC50 [10]: > 50 nM
IC50 [11]: 1530 nM
IC50 [14]: 35 nM
IC50 [1]: 1.2 nM
Compound: COc1cccc2c1nc(C(F)F)n2-c1nc(N2CCOCC2)cc(N2CCN(C(=S)SCC(=O)N3CCOCC3)CC2)n1

IC50 [1]: 1.3 nM
Compound: CCN(CC)C(=O)CSC(=S)N1CCN(c2cc(N3CCOCC3)nc(-n3c(C(F)F)nc4c(OC)cccc43)n2)CC1

IC50 [1]: 0.9 nM
Compound: COc1cccc2c1nc(C(F)F)n2-c1nc(N2CCOCC2)nc(N2CCN(C(=S)SCC(=O)N3CCCC3)CC2)n1

IC50 [8]: 600 nM
IC50 [11]: 1110 nM
IC50 [1]: 0.7 nM
Compound: COc1cccc2c1nc(C(F)F)n2-c1nc(N2CCOCC2)nc(N2CCN(C(=S)SCC(=O)N3CCOCC3)CC2)n1

IC50 [8]: 1670 nM
IC50 [11]: 980 nM
IC50 [1]: 1.4 nM
Compound: COc1cccc2c1nc(C(F)F)n2-c1nc(N2CCOCC2)nc(N2CCN(C(=S)SCC(=O)N3CCN(C)CC3)CC2)n1

IC50 [8]: 1100 nM
IC50 [11]: 2780 nM
IC50 [1]: 0.8 nM
Compound: COc1cccc2c1nc(C(F)F)n2-c1nc(N2CCOCC2)nc(N2CCN(C(=S)SCC(=O)N(C)C)CC2)n1

IC50 [1]: 1.4 nM
Compound: COc1cccc2c1nc(C(F)F)n2-c1nc(N2CCOCC2)nc(N2CCN(C(=S)SCC(=O)NC3CC3)CC2)n1

IC50 [8]: 1990 nM
IC50 [11]: 1230 nM
IC50 [1]: 1.4 nM
Compound: COc1cccc2c1nc(C(F)F)n2-c1nc(N2CCOCC2)cc(N2CCN(C(=S)SCC(=O)N3CCCC3)CC2)n1

IC50 [7]: > 50 nM
IC50 [8]: 2040 nM
IC50 [10]: > 50 nM
IC50 [11]: 2200 nM
IC50 [14]: 33 nM
IC50 [1]: 1.8 nM
Compound: COc1cccc2c1nc(C(F)F)n2-c1nc(N2CCOCC2)cc(N2CCN(C(=S)SCC(=O)N(C)C)CC2)n1

IC50 [1]: 1.1 nM
Compound: CCN(CC)C(=O)CSC(=S)N1CCN(c2nc(N3CCOCC3)nc(-n3c(C(F)F)nc4c(OC)cccc43)n2)CC1
